Data as given in PMC4570879 (Journal of biomolecular screening, 2014).

Experiments:
[1] = molecular target: T1, Human recombinant catalytic domain of PERK (Homo sapiens, UniProt Q9NZJ5); conditions: published PERK inhibitor; cited from earlier work
T1 sequence (Q9NZJ5 536-1116): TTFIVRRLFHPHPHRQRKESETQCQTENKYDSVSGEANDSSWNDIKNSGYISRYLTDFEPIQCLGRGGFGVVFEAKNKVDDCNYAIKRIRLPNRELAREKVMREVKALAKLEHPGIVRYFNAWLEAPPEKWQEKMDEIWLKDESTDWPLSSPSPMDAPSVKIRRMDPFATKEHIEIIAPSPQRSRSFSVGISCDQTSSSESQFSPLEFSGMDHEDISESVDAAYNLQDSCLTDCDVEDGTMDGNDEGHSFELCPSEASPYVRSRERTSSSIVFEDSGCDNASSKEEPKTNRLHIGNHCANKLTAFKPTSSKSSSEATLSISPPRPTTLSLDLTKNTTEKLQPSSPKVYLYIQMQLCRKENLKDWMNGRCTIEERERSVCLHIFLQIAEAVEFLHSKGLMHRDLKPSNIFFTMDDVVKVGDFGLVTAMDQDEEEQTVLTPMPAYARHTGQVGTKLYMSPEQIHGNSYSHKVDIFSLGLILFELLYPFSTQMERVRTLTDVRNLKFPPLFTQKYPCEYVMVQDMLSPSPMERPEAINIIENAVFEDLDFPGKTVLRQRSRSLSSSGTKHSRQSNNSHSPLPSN

[2] = molecular target: T1, Human recombinant catalytic domain of PERK; test: Radiometric PERK kinase assay; assay type: biochemical; conditions: method of replots
Method in brief: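 Radiometric filter assay using GST-tagged human PERK catalytic domain (aa 536–1116) at 8 nM and full-length Flag-tagged eIF2α. Buffer was 20 mM HEPES pH 7.2, 10 mM MgCl₂, 150 mM NaCl, 0.01% Tween 20, with [γ-³³P]ATP, at room temperature. Initial velocity versus ATP was measured at fixed 10 µM eIF2α across several test compound concentrations. Reactions were stopped with 75 mM phosphoric acid, filter-captured, washed and scintillation-counted; no-PERK background; analysed by replots.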

PERK = test: Thapsigargin-induced eIF2α phosphorylation in MEFs; assay type: cell-based, mouse; conditions: wild-type MEFs, pretreated at 50 µM for 1 or 24 h, then thapsigargin 500 nM 1 h
Method in brief: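 Wild-type mouse embryonic fibroblasts were grown in high-glucose DMEM with 4 mM L-glutamine, 10% FBS, penicillin/streptomycin and β-mercaptoethanol. Cells were pretreated with test compound at 50 µM for 1 or 24 h, then with 500 nM thapsigargin for 1 h; PERK⁻/⁻ MEFs served as control.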

Row | mechanism of inhibition with respect to ATP ([2]; ATP variable, fixed eIF2α) | mechanism of inhibition with respect to eIF2α ([2]; eIF2α variable, fixed ATP) | Compound | mechanism of action on PERK [1] | stress-dependent eIF2α phosphorylation (PERK)
1 |  |  | Cn1cc(-c2ccc3c(c2)CCN3C(=O)Cc2cccc(C(F)(F)F)c2)c2c(N)ncnc21 [GSK2606414, 7-Methyl-5-(1-{[3-(trifluoromethyl)phenyl]acetyl}-2,3-di-hydro-1H–indol-5-yl)-7H–p yrrolo[2,3-d]pyrimidin-4-amine] | ATP competitive | 
2 | noncompetitive | noncom-petitive | O=c1ccc2nccc3c4ccccc4n1c23 [LDN-0022506, canthin-6-one] |  | inhibited
